Converted amounts (≈) assume the structure as drawn.
What was measured:
[1] = Maximum velocity against human liver microsomes; (n=6); format: ADME, Microsome
Method in brief: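 Pooled human liver microsomes, 1 mg/mL, in NADPH regenerating buffer (1.25 mM βNADP+, 3.3 mM glucose-6-phosphate, 3.3 mM MgCl2). Mix preincubated 5 min at 37 °C, then started with glucose-6-phosphate dehydrogenase (1 unit/mL final). Substrate at 25–500 µM, 90 min at 37 °C. Stopped with ice-cold acetonitrile containing internal standard. Dihydrotriazine metabolite quantified by LC-MS/MS against synthetic standard curves. Vmax from Michaelis–Menten nonlinear fit using only ≤200 µM data, n=6.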

[2] = tested on: Plasmodium falciparum; assay: In vitro antimalarial activity for DHFR wild-type, chloroquine and pyrimethamine-sensitive Plasmodium falciparum D6; format: functional, organism-based
Method in brief: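 [3H]-hypoxanthine incorporation assay in folate-free medium. Two-fold dilutions; range 5000 (or 2500) ng/mL to 5 pg/mL for parent biguanides, 5 ng/mL to 5 fg/mL for dihydrotriazine metabolites. DMSO ≤0.002%. 37 °C under 90% N2/5% CO2/5% O2; label added at 48 h, harvest at 72 h, scintillation counting. Triplicate on three occasions; IC50 by sigmoid nonlinear regression versus drug-free controls.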

[3] = tested on: Plasmodium falciparum; assay: In vitro antimalarial activity for DHFR mutant, chloroquine and pyrimethamine-resistant Plasmodium falciparum W2

SMILES | Vmax [1] [nmol/min/mg] | IC50 [2] [ng/mL] | IC50 [3] [ng/mL]
CC(C)NC(=N)NC(=N)NOCCCOc1ccc(OC(F)(F)F)cc1 | 13.5 | > 2500 | > 5000
CC1(C)N=C(N)N=C(N)N1OCCCOc1ccc(OC(F)(F)F)cc1Cl | – | 0.01 (≈ 0.0244 nM) | 0.031 (≈ 0.0756 nM)
[H]/N=C(\N/C(=N/[H])Nc1ccc(Cl)cc1)NC(C)C [PROGUANIL] | 19.6 | > 5000 | > 5000
CC1(C)N=C(N)N=C(N)N1OCCCOc1ccc(C(F)(F)F)cc1 | – | 0.01 (≈ 0.0278 nM) | 0.063 (≈ 0.175 nM)
CC(C)/N=C(N)/N=C(/N)NOCCCOc1ccccc1OC(F)(F)F | 13.3 | > 2500 | > 5000
CC1(C)N=C(N)N=C(N)N1OCCCOc1ccc(Cl)c(Cl)c1 | – | 0.009 (≈ 0.025 nM) | 0.028 (≈ 0.0777 nM)
CC1(C)N=C(N)N=C(N)N1OCCCOc1ccc(OC(F)(F)F)cc1 | – | 0.01 (≈ 0.0266 nM) | 0.052 (≈ 0.139 nM)
CC1(C)N=C(N)N=C(N)N1OCCCOc1ccccc1OC(F)(F)F | – | 0.022 (≈ 0.0586 nM) | 0.053 (≈ 0.141 nM)
CC1(C)N=C(N)N=C(N)N1c1ccc(Cl)cc1 [CYCLOGUANIL] | – | 0.328 (≈ 1.3 nM) | > 2.5
CC1(C)N=C(N)N=C(N)N1OCCCOc1ccc(OCC(F)(F)F)cc1Cl | – | 0.022 (≈ 0.0519 nM) | 0.081 (≈ 0.191 nM)
CC(C)NC(=N)NC(=N)NOCCCOc1cc(Cl)c(Cl)cc1Cl | 11.6 | 877 (≈ 2210 nM) | 3790 (≈ 9540 nM)
CC1(C)N=C(N)N=C(N)N1OCCCOc1cc(Cl)c(Cl)cc1Cl | – | 0.02 (≈ 0.0507 nM) | 0.016 (≈ 0.0405 nM)
CC(C)/N=C(N)/N=C(/N)NOCCCOc1ccc(C(F)(F)F)cc1Cl | 15.4 | 2230 (≈ 5640 nM) | > 5000
CCc1nc(N)nc(N)c1-c1ccc(Cl)cc1 [PYRIMETHAMINE] | – | 1.2 (≈ 4.82 nM) | 130 (≈ 523 nM)
CC(C)/N=C(N)/N=C(/N)NOCCCOc1ccc(OCC(F)(F)F)cc1 | 18.7 | > 2500 | > 5000
N=C(NOCCCOc1ccc(OC(F)(F)F)cc1)NC(=N)NC1CC1 | – | > 2500 | > 5000
CC(C)/N=C(N)/N=C(/N)NOCCCOc1ccc(C(F)(F)F)cc1 | 10.8 | > 2500 | > 5000
CC(C)NC(=N)NC(=N)NOCCCOc1ccc(Cl)c(Cl)c1 | 27.7 | 845 (≈ 2330 nM) | 2550 (≈ 7040 nM)

— ChEMBL document CHEMBL1143593, “In vitro metabolism of phenoxypropoxybiguanide analogues in human liver microsomes to potent antimalarial dihydrotriazines” (J Med Chem, 2005)
